According to ChEMBL document CHEMBL4406880, “Design, synthesis, and bioactivity of dihydropyrimidine derivatives as kinesin spindle protein inhibitors” (Bioorg Med Chem, 2019):
One block for each compound: values may come before it.

What was measured:
HeLa = experiment: Antiproliferative activity against human HeLa cells assessed as growth percentage incubated for 72 hrs by XTT assay; format: functional, cell-based
MCF7 = experiment: Antiproliferative activity against human MCF7 cells assessed as growth percentage incubated for 72 hrs by XTT assay; format: functional, cell-based; details: MCF7, 72 h
[1] = Inhibition of kinesin (unknown origin) assessed as reduction in ATPase activity using microtubule as substrate measured for 5 to mins; design: species or system Homo sapiens
[2] = Growth inhibition of human HEK293 cells assessed as cell viability at 1.56 ug incubated for 48 hrs by MTT assay relative to control; format: cell-based; details: read-out: Activity
[3] = Growth inhibition of human HEK293 cells assessed as cell viability at 0.39 ug incubated for 48 hrs by MTT assay relative to control; format: cell-based; details: read-out: Activity
[4] = Growth inhibition of human HEK293 cells assessed as cell viability at 6.25 ug incubated for 48 hrs by MTT assay relative to control; format: cell-based; details: read-out: Activity
[5] = Growth inhibition of human HEK293 cells assessed as cell viability at 100 ug incubated for 48 hrs by MTT assay relative to control; format: cell-based; details: read-out: Activity
[6] = Growth inhibition of human HEK293 cells assessed as cell viability at 25 ug incubated for 48 hrs by MTT assay relative to control; format: cell-based; details: read-out: Activity
SNB-75 [7] = experiment: Induction of apoptosis in human SNB75 cells assessed as early apoptotic cells at 2 uM incubated for 24 hrs by annexin V FITC and propidium iodide based flow cytometry (reference value: 0.82 %); format: functional
SNB-75 [8] = experiment: Cell cycle arrest in human SNB75 cells assessed as accumulation in G2/M phase at 2 uM incubated for 24 hrs by propidium iodide based flow cytometry (reference value: 10.46 %); format: functional
Outline: (§1)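 SNB-75 cells were exposed to 2 µM for 24 h at 37 °C, 5% CO2, then washed with PBS and fixed in 70% ethanol on ice for 15 min. They were stained 1 h at room temperature with 50 µg/mL propidium iodide, 0.1 mg/mL RNase A and 0.05% Triton X-100. DNA content was read by flow cytometry to give the % of cells in pre-G1, G0/G1, S and G2/M.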

SNB-75 [9] = experiment: Cell cycle arrest in human SNB75 cells assessed as accumulation in S phase at 2 uM incubated for 24 hrs by propidium iodide based flow cytometry (reference value: 33.92 %); format: functional; outline: as §1
SNB-75 [10] = experiment: Cell cycle arrest in human SNB75 cells assessed as accumulation in G0/G1 phase at 2 uM incubated for 24 hrs by propidium iodide based flow cytometry (reference value: 55.62 %); format: functional; outline: as §1
SNB-75 [11] = experiment: Induction of apoptosis in human SNB75 cells assessed as necrosis at 2 uM incubated for 24 hrs by annexin V FITC and propidium iodide based flow cytometry (reference value: 0.44 %); format: functional
MDA-MB-435 [12] = experiment: Induction of apoptosis in human MDA-MB-435 cells assessed as active caspase 3 level incubated for 2 hrs by ELISA (reference value: 1); format: functional
Outline: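 Active caspase-3 was measured by human sandwich ELISA. Samples were incubated on the plate for 2 h at room temperature. This was followed by 1 h with detection antibody, 30 min with anti-rabbit IgG-HRP, and 30 min with chromogen, with all steps at room temperature. Absorbance was read at 450 nm, and levels were read from a standard curve.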

MDA-MB-435 [13] = experiment: Induction of apoptosis in human MDA-MB-435 cells assessed as active caspase 9 level incubated for 2 hrs by ELISA (reference value: 1); format: functional
Outline: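 Caspase-9 was measured by human ELISA on cell lysates, with samples in duplicate. Samples were incubated with detection antibody for 2 h at room temperature. This was followed by 1 h with anti-rabbit IgG-HRP and 10 min with TMB substrate. After a stop solution, absorbance was read at 450 nm.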

[14] = molecular target: Kinesin-like protein KIF11 (Homo sapiens, UniProt P52732); experiment: Inhibition of recombinant human His-tagged Eg5 (1 to 368 residues) assessed as reduction in ATPase activity by […] based assay
Sequence of Kinesin-like protein KIF11 (P52732 whole entry, the tested form may be a part): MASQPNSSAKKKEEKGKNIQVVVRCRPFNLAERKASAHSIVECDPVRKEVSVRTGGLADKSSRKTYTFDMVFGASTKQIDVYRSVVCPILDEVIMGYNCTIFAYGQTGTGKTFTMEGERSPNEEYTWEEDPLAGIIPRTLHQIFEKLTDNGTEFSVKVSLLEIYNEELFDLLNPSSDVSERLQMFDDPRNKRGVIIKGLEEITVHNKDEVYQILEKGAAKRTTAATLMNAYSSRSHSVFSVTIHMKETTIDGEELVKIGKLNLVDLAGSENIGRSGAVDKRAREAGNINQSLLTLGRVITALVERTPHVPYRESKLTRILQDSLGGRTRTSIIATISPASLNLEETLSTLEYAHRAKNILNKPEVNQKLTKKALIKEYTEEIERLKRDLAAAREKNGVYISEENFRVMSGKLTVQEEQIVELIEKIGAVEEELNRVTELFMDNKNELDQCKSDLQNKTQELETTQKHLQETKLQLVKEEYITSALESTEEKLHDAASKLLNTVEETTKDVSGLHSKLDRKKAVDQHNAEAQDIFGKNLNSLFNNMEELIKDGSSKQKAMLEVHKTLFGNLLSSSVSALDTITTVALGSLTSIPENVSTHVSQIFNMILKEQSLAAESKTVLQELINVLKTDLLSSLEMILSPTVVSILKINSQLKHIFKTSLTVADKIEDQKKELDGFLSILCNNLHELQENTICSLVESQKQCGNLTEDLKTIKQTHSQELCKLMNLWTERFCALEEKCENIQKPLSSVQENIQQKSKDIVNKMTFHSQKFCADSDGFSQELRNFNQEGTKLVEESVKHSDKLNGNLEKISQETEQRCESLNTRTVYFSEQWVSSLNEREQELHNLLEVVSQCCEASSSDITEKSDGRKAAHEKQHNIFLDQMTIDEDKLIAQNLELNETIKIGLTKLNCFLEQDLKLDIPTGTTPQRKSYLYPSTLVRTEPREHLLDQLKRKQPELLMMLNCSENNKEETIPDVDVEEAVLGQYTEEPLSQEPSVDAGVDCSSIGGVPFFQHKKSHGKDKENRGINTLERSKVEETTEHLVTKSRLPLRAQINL

SNB-75 [15] = experiment: Cell cycle arrest in human SNB75 cells assessed as accumulation in preG1 phase at 2 uM incubated for 24 hrs by propidium iodide based flow cytometry (reference value: 1.85 %); format: functional; outline: as §1
SNB-75 [16] = experiment: Induction of apoptosis in human SNB75 cells assessed as late apoptotic cells at 2 uM incubated for 24 hrs by annexin V FITC and propidium iodide based flow cytometry (reference value: 0.59 %); format: functional

- IC50 (HeLa): 40 µM
- IC50 (MCF7): 55 µM
Compound: CC1=C(C(=O)OCc2ccccc2)C(c2ccco2)NC(=O)N1 (centres undefined)

- IC50 [1]: 0.1 µM
Compound: CC1=C(C(=O)c2ccccc2)C(c2cccc(O)c2)NC(=S)N1C (centres undefined)

Compound: COc1cccc2c1C(=O)c1c(O)c3c(c(O)c1C2=O)C[C@@](O)(C(=O)CO)C[C@@H]3O[C@H]1C[C@H](N)[C@H](O)[C@H](C)O1 [DOXORUBICIN]
- viability at 48 h, 1.56 ug [2]: 64.7%
- viability at 48 h, 0.39 ug [3]: 75.1%
- viability at 48 h, 6.25 ug [4]: 55.2%
- viability at 48 h, 100 ug [5]: 33.8%
- viability at 48 h, 25 ug [6]: 43.6%

- IC50 [1]: 20 µM
- IC50 [14]: 20 µM
Compound: CCOC(=O)C1=C(C)NC(=S)NC1c1cccc(O)c1 (centres undefined) [MONASTROL]
- Activity (SNB-75 [7]): 4.72%
- Activity (SNB-75 [8]): 41.26%
- Activity (SNB-75 [9]): 29.18%
- Activity (SNB-75 [10]): 29.56%
- Activity (SNB-75 [11]): 2.32%
- fold change (FC) (MDA-MB-435 [12]): 6.9
- fold change (FC) (MDA-MB-435 [13]): 11.92
- Activity (SNB-75 [15]): 22.58%
- Activity (SNB-75 [16]): 15.54%
